Source: PubChem
This is a sample that favours compounds with a hit; in the whole collection about 1.6% have one here.
mABHD4 FP: ABHD4 inhibitors, primary screen, biochemical, fluorescence polarization, mouse | (Lyso)-N-acylphosphatidylethanolamine lipase (Mus musculus), Q8VD66 | purified mABHD4, FP-Rh probe fluorescence polarization | inhibition, % at 8.92 µM | actives 0.54% (n = 370,000);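 active = inhibition exceeding the mean over every tested compound plus 3 SD, cut at about 30% in these data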;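 note: 0% = plate median of compound wells and 100% = S159A mutant with DMSO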
Target sequence (Q8VD66 whole entry, looked up): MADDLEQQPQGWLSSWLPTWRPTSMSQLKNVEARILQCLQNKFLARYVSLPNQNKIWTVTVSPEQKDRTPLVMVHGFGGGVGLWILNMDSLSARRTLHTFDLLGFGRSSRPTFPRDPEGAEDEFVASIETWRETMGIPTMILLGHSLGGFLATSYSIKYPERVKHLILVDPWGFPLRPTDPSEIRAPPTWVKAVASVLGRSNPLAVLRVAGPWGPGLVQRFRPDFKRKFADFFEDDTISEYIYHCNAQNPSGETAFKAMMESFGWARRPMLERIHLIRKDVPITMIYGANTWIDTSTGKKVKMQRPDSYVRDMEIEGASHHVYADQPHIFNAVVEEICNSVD
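Test system: mABHD4 protein | Buffer or medium: HEPES pH 7.0 buffer, 150 mM NaCl, 0.01% Pluronic F-127 | Probe or stimulus: FP-Rh fluorescent activity-based probe, added after compound pre-incubation | Timing: Pre-incubation 45 min, probe exposure 60 min, at 25 °C | Technique: Fluorescence polarization, excitation 525 nm, emission 598 nm, BODIPY TMR filters | Repeats: Single well per compound (singlicate)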
DAGLB inhibitor: DAGLB lipase inhibitors, primary screen, biochemical, fluorescence, HTS; Diacylglycerol lipase-beta (Homo sapiens), Q8NCG7; HEK293T DAGLB membrane lysate, EnzChek fluorogenic substrate; inhibition, % at 5.17 µM; actives 0.059% (n = 340,000); AID 504411, 2011; in the data active = inhibition above about 34%;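 note: 0% = enzyme with vehicle and 100% = wells lacking enzyme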
TCR-CD3 inh: inhibitors of human TCR-CD3 interaction, primary screen, biochemical, fluorescence, TAMRA-labeled TCR probe; T-cell receptor (TCR); inhibition, % at 9.4 µM; AID 651800, 2012; actives 0.37% (n = 360,000); in the data active = inhibition above about 19%;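 note: recombinant mutant TCR 2C K166C tagged with TAMRA read by polarization; 0% = receptor in buffer alone and 100% = receptor with positive control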
HTRA1 inhibitor: HTRA1 serine protease inhibitors, primary screen, biochemical, fluorescence polarization, HTS; Q92743; recombinant HTRA1, FP-rhodamine activity-based probe; inhibition, % at 5.96 µM; actives 0.5% (n = 340,000); in the data active = inhibition above about 36%;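 note: 0% = enzyme with DMSO and 100% = wells lacking enzyme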
SIAE primary: human SIAE inhibitors, primary screen, biochemical, fluorescence polarization, FP-Rh probe, 1536-well HTS. Sialate O-acetylesterase (Homo sapiens), Q9HAT2. SIAE FP-Rh probe binding. inhibition, % at 9.66 µM. actives 0.69% (n = 370,000). AID 1053197, 2014;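 active = inhibition above a cutoff: mean of compounds within the control limits plus 3 SD of those, cut at about 17% in these data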;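 note: 0% = plate median of compound wells and 100% = probe without SIAE protein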
DAGLB confirm: DAGLB lipase inhibitors, retest, confirmation, biochemical, fluorescence, HEK293T membranes; actives 73% (n = 190); shares compounds with DAGLB inhibitor; inhibition, % at 5.17 µM; HEK293T DAGLB membrane lysate, EnzChek fluorogenic substrate;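 active = mean inhibition over triplicate wells above a set limit taken from the primary lipase screen, cut at about 34% in these data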;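 note: 0% = DAGLB with DMSO and 100% = wells lacking DAGLB enzyme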
HTRA1 inh conf: HTRA1 protease inhibitors, retest, confirmation, biochemical, fluorescence polarization | shares compounds with HTRA1 inhibitor | recombinant HTRA1, FP-rhodamine activity-based probe | inhibition, % at 5.96 µM | actives 66% (n = 1,600) | AID 540248, 2011;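 active = mean inhibition over three repeats above a set limit taken from the earlier primary screen, cut at about 37% in these data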;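 note: 0% = HTRA1 with DMSO and 100% = wells lacking HTRA1; inhibitors block probe binding so polarization drops and inhibition rises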
ABHD4 confirm: ABHD4 inhibitors, retest, confirmation, biochemical, fluorescence polarization, mouse | shares compounds with mABHD4 FP | purified mABHD4, FP-Rh probe fluorescence polarization | inhibition, % at 8.92 µM | actives 55% (n = 1,800) | AID 720658, 2013;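 active = mean inhibition across replicates above the hit cutoff set in the primary screen, cut at about 30% in these data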;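 note: 0% = wild-type ABHD4 with DMSO and 100% = catalytically dead S159A mutant with DMSO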
Active calls of the source: *; . = not tested or not shown.

SMILES	mABHD4 FP	DAGLB inhibitor	TCR-CD3 inh	HTRA1 inhibitor	SIAE primary	HTRA1 inh conf	others
CC(=O)c1ccc2c(c1)C1C(Cl)C(Sc3ccccc3[N+](=O)[O-])CC1C(c1ccccc1)N2 (centres undefined)	24.3	4.7	5.6	17.4	17.7*	.
COc1cc(/C=C2\C(=O)NC(=O)N(c3ccccc3)C2=O)c([N+](=O)[O-])cc1OC	23.3	-0.1	2.6	1.1	8.5	.
CC[C@H](C)/C=C(C)/C=C/C1=CC2=C(Cl)C(=O)[C@@](C)(OC(C)=O)C(=O)C2=CO1	.	30.2	.	77.7*	.	.
O=C1CC=C2C3CC4N(CCC45c4cc(O)c(O)cc4N1C25)CC3=CCBr (centres undefined)	19.9	-3.6	50.3*	10.9	4.4	.
CC(C)C[C@H]1C(=O)N2CCC[C@H]2[C@]2(O)O[C@](NC(=O)[C@@H]3C=C4c5cccc6[nH]cc(c56)C[C@H]4N(C)C3)(C(C)C)C(=O)N12	.	-5.2	.	41.9*	.	.
N#CCC[C@@H]1CC[C@]2(CCCN(Cc3ccccn3)C2)O1	-3.4	.	.	.	-3.9	.
Brc1ccc2c(c1)-n1nncc1CNC2	-3.3	.	7.5	.	-3.4	.
CC(NC(=O)OCc1ccccc1)P(=O)(Oc1ccccc1)Oc1ccccc1 (centres undefined)	-4.4	.	.	.	-4.1	.
COC1CC=C2CCN3CCC4=C(CC(=O)OC4)C23C1 (centres undefined)	-5.8	.	-2.4	.	-0.5	.
c1ccc(Nc2ccc(Nc3ccccc3)cc2)cc1	25.9	4.7	3.7	55.9*	9.9	42.6*
COc1cccc(-c2ccc3c(c2)C2c4cnnn4-c4ccccc4C(=O)N2CC3)c1 (centres undefined)	6.0	.	2.1	.	2.7	.
C=Cn1ccnc1P(=S)(c1nccn1C=C)c1nccn1C=C	5.2	1.8	4.5	40.6*	1.4	42.8*
COc1ccc(-n2c(/C=C/c3ccc(O)c(O)c3)nc3ccccc3c2=O)cc1	21.5	3.1	10.1	65.7*	12.3	62.9*
CC(NC(=O)OCc1ccccc1)[P+](=O)O (centres undefined)	3.7	.	.	.	4.9	.
Fc1ccc2nc(-c3ccc(CN4CCC(n5nnc6ccccc65)CC4)cc3)c(-c3ccccc3)nc2c1	-13.3	.	-11.7	.	-9.3	.
CCC(C)/C=C(C)/C=C/C1=CC2=C(Cl)C(=O)C(C)(OC(C)=O)C(=O)C2=CO1 (centres undefined)	.	30.0	.	44.0*	.	68.1*
CCN(CC)c1ccc(N=Cc2c(O)n(Cc3ccco3)c(=O)[nH]c2=O)cc1	45.4*	3.3	10.2	41.8*	16.9	-0.4	ABHD4 confirm=1.8
Cc1cc(OC(=O)c2ccco2)c2c3c(c(=O)oc2c1)CCCC3	-3.1	-4.4	0.5	41.9*	-0.7	33.0
Cc1cc(OC(=O)c2cccs2)c2c3c(c(=O)oc2c1)CCCC3	-8.9	-4.0	-8.1	-4.3	1.3	.
CCCN1CCc2cccc3c2[C@H]1Cc1ccc(O)c(O)c1-3	.	9.9	.	77.3*	.	65.6*
CCC(CO)NC(=O)C1C=C2c3cccc4[nH]cc(c34)CC2N(C)C1 (centres undefined)	18.7	-0.7	6.6	15.7	6.6	.
C[C@H](NC(=O)OCc1ccccc1)C(=O)NC(Cc1ccccc1)P(=O)(Oc1ccccc1)Oc1ccccc1 (some centres undefined)	-11.0	.	.	.	5.2	.
O=[N+]([O-])c1cc(O)c(O)c([N+](=O)[O-])c1	74.2*	41.5*	8.7	35.0	5.6	.	DAGLB confirm=33.1;ABHD4 confirm=49.6*
CCOC(=O)[C@]1(C#N)[C@@H]2C=CC(C(C)=O)=CN2[C@@H](C(N)=O)[C@@H]1c1ccsc1	19.0	0.7	-2.6	-4.9	17.5*	.
C=CCN(CC#CCO)Cc1ccc(OC)cc1OC	1.2	.	.	.	2.4	.
SMILES	mABHD4 FP	DAGLB inhibitor	TCR-CD3 inh	HTRA1 inhibitor	SIAE primary	HTRA1 inh conf	others
CC(C)OC(=O)C1C(c2ccc(I)cc2)CC2CCC1N2C (centres undefined)	-1.6	.	3.2	.	-3.9	.
CC(=O)C1=C(C)OC2=C(C(=O)CCC2)[C@@]12C(=O)N(C)c1ccccc12	-1.3	.	1.9	.	-1.2	.
CC1Oc2cc3c(-c4c(O)cc(O)c5c(O)c6c(cc45)OC(C)C(C)C6=O)c(O)cc(O)c3c(O)c2C(=O)C1C (centres undefined)	.	25.9	.	66.4*	.	80.6*
CC(C)(C)c1ccc(O)c(N=Cc2c(O)ccc3ccccc23)c1	24.2	-11.2	11.0	50.0*	12.4	62.6*
COc1ccc2c(c1O)-c1c(OC)c(OC)cc3c1[C@H](C2)N(C)CC3	0.8	2.5	6.2	1.5	0.8	.
O=C(CN1C(=O)[C@@H](Cc2ccc(O)cc2)N=C(c2ccccc2)c2ccccc21)NC1CCCCC1	-11.9	.	.	.	-0.3	.
C=C1C(=O)C(C)=C2C(=O)N3Cc4[nH]c5ccccc5c4CC3(C(=O)OC)C12 (centres undefined)	-5.5	.	.	.	-11.1	.
CCCNC1=C(C)C(=O)C2=C(C1=O)C(COC(N)=O)[C@]1(OC)C3NC3CN21 (some centres undefined)	22.4	-0.9	27.2*	11.9	10.5	.
COc1ccc([C@@H]2C[C@H]3[C@@H](CN2)CON3C)cc1	0.9	.	.	.	-1.9	.
COc1ccc(OC)c(N2C(=O)NC(=O)/C(=C/c3ccc([N+](=O)[O-])s3)C2=O)c1	-40.2	10.9	-24.5	48.2*	0.4	43.2*
CCCC(=O)N1c2ccc(Cl)cc2C(c2ccccc2)=NCC1C(=O)NC(C)(C)C (centres undefined)	-1.4	.	.	.	-3.8	.
